The source of these data is ChEMBL document CHEMBL1148770, “Conformation-activity relationship of neuropeptide S and some structural mutants: helicity affects their interaction with the receptor” (J Med Chem, 2007).

SMILES strings stand for the structures. pEC50, pIC50: −log10 of the molar value. Square brackets hold non-standard residues; d marks the D form. Peptide text beside a SMILES is read from it. Aib = CC(C)(N)C(=O)O

Holding throughout (assay type): functional, cell-based
Assay [1] concerns the target T1, Neuropeptide S receptor (Mus musculus, UniProt Q8BZP8).
T1 sequence (Q8BZP8 whole entry): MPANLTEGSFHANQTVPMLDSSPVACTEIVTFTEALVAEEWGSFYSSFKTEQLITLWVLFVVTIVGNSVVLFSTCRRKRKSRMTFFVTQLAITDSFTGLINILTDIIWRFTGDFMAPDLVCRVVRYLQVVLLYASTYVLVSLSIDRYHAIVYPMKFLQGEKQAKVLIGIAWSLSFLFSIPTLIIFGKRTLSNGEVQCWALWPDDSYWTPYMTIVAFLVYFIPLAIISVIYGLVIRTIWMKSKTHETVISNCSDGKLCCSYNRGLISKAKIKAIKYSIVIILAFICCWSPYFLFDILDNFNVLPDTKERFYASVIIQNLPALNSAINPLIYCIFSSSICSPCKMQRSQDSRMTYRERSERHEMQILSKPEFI
The assay is described as follows: Agonist activity at mouse recombinant NPSR expressed in HEK293 cells assessed as calcium mobilization. Put shortly:
(§1)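 HEK293 cells stably expressing mouse NPSR, grown in DMEM/10% FBS/2 mM glutamine/hygromycin at 37 °C, 5% CO2. Seeded 50,000 cells/well on poly-D-lysine; next day loaded 30 min at 37 °C with 3 µM Fluo-4 AM, 2.5 mM probenecid, 0.01% pluronic acid. Read in HBSS/20 mM HEPES/probenecid/Brilliant Black at ≈22 °C on FlexStation; peak fluorescence change as % baseline; logistic fit; ≥4 experiments in duplicate.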
On the technique in general: Calcium flux is commonly read through the fluorescence of an indicator in the cells.

Assay [2] concerns the target T2, Neuropeptide S receptor (Mus musculus) (UniProt Q8BZP8).
T2 sequence (whole entry): T1 sequence (Q8BZP8 whole entry)
The assay is described as follows: Agonist activity at mouse recombinant NPSR expressed in HEK293 cells assessed as calcium mobilization relative to baseline. In a few lines: as §1

Assay [3] has as its target T1, Neuropeptide S receptor. The assay is described as follows: Antagonist activity at mouse NPSR expressed in HEK293 cells assessed as inhibition of 100 nM hNPS-induced calcium mobilization. Put shortly:
(§2)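 Mouse NPSR stably expressed in HEK293 cells, grown with hygromycin, then plated at 50 000 cells/well. Next day, cells were loaded for 30 min at 37 °C with 3 µM Fluo-4 AM, 2.5 mM probenecid and 0.01% pluronic acid. The assay buffer was HBSS with 20 mM HEPES, probenecid and 500 µM Brilliant Black. Fluorescence was read at about 22 °C. pIC50 came from a logistic fit of peak fluorescence (% of baseline). At least four experiments, each in duplicate.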

The target in assay [4] is T1, Neuropeptide S receptor. The assay is described as follows: Antagonist activity at mouse NPSR expressed in HEK293 cells assessed as inhibition of 10 nM hNPS-induced calcium mobilization. Put shortly: as §2

Turning to `CSCC[C@H](NC(=O)C(C)(C)NC(=O)[C@@H](NC(=O)CNC(=O)[C@@H](NC(=O)CNC(=O)[C@H](CC(N)=O)NC(=O)[C@H](CCCNC(=N)N)NC(=O)[C@H](Cc1ccccc1)NC(=O)[C@@H](N)CO)C(C)C)[C@@H](C)O)C(=O)N[C@@H](CCCCN)C(=O)N[C@@H](CCCCN)C(=O)N[C@H](C(=O)N[C@@H](CO)C(=O)N[C@@H](Cc1ccccc1)C(=O)N[C@@H](CCC(N)=O)C(=O)N[C@@H](CCCNC(=N)N)C(=O)N[C@@H](C)C(=O)N[C@@H](CCCCN)C(=O)N[C@@H](CO)C(=O)O)[C@@H](C)O` (H-SFRNGVGT[Aib]MKKTSFQRAKS-OH), the negative-log EC50 (pEC50) (in general, the negative decadic logarithm of the EC50, by convention in mol/L) on Neuropeptide S receptor [1] was 7.99. The Emax – broadly, the maximal effect, on the per cent scale that the assay sets – in assay [2] came to 190%.

As for `CSCC[C@H](NC(=O)CNC(=O)[C@@H](NC(=O)CNC(=O)[C@@H](NC(=O)C(C)(C)NC(=O)[C@H](CC(N)=O)NC(=O)[C@H](CCCNC(=N)N)NC(=O)[C@H](Cc1ccccc1)NC(=O)[C@@H](N)CO)C(C)C)[C@@H](C)O)C(=O)N[C@@H](CCCCN)C(=O)N[C@@H](CCCCN)C(=O)N[C@H](C(=O)N[C@@H](CO)C(=O)N[C@@H](Cc1ccccc1)C(=O)N[C@@H](CCC(N)=O)C(=O)N[C@@H](CCCNC(=N)N)C(=O)N[C@@H](C)C(=O)N[C@@H](CCCCN)C(=O)N[C@@H](CO)C(=O)O)[C@@H](C)O` (H-SFRN[Aib]VGTGMKKTSFQRAKS-OH), the negative logarithm of the IC50 (pIC50) – broadly, the IC50 on a negative log10 scale, so that one unit is a factor of ten – on Neuropeptide S receptor [3] was 5.79; at Neuropeptide S receptor [4], 6.27. Moreover, the pEC50 on Neuropeptide S receptor [1] was 6.72. For the same compound, the Emax in assay [2] was determined as 65%.

Consider `CSCC[C@H](NC(=O)CNC(=O)[C@@H](NC(=O)CNC(=O)[C@@H](NC(=O)[C@@H](C)NC(=O)[C@H](CC(N)=O)NC(=O)[C@H](CCCNC(=N)N)NC(=O)[C@H](Cc1ccccc1)NC(=O)[C@@H](N)CO)C(C)C)[C@@H](C)O)C(=O)N[C@@H](CCCCN)C(=O)N[C@@H](CCCCN)C(=O)N[C@H](C(=O)N[C@@H](CO)C(=O)N[C@@H](Cc1ccccc1)C(=O)N[C@@H](CCC(N)=O)C(=O)N[C@@H](CCCNC(=N)N)C(=O)N[C@@H](C)C(=O)N[C@@H](CCCCN)C(=O)N[C@@H](CO)C(=O)O)[C@@H](C)O` (H-SFRN[dA]VGTGMKKTSFQRAKS-OH), for which the pEC50 on Neuropeptide S receptor [1] is 7.55. The maximal response (Emax) in assay [2] stood at 90%.

Take `CSCC[C@H](NC(=O)CNC(=O)[C@@H](NC(=O)CNC(=O)[C@@H](NC(=O)CNC(=O)[C@H](CC(N)=O)NC(=O)[C@H](CCCNC(=N)N)NC(=O)[C@H](Cc1ccccc1)NC(=O)C(C)(C)N)C(C)C)[C@@H](C)O)C(=O)N[C@@H](CCCCN)C(=O)N[C@@H](CCCCN)C(=O)N[C@H](C(=O)N[C@@H](CO)C(=O)N[C@@H](Cc1ccccc1)C(=O)N[C@@H](CCC(N)=O)C(=O)N[C@@H](CCCNC(=N)N)C(=O)N[C@@H](C)C(=O)N[C@@H](CCCCN)C(=O)N[C@@H](CO)C(=O)O)[C@@H](C)O` (H-[Aib]FRNGVGTGMKKTSFQRAKS-OH): on Neuropeptide S receptor [1], the pEC50 was 8.17. Further, the Emax in assay [2] was 184%.

In the case of `CSCC[C@H](NC(=O)CNC(=O)[C@@H](NC(=O)CNC(=O)[C@@H](NC(=O)CNC(=O)[C@H](CC(N)=O)NC(=O)[C@H](CCCNC(=N)N)NC(=O)[C@H](Cc1ccccc1)NC(=O)[C@@H](N)CO)C(C)C)[C@@H](C)O)C(=O)N[C@@H](CCCCN)C(=O)N[C@@H](CCCCN)C(=O)N[C@H](C(=O)N[C@@H](CO)C(=O)N[C@@H](Cc1ccccc1)C(=O)N[C@@H](CCC(N)=O)C(=O)N[C@@H](CCCNC(=N)N)C(=O)N[C@@H](C)C(=O)N[C@@H](CCCCN)C(=O)N[C@@H](CO)C(=O)O)[C@@H](C)O` [NEUROPEPTIDE S] (H-SFRNGVGTGMKKTSFQRAKS-OH), the pEC50 at Neuropeptide S receptor [1] is 8.04. The maximum response (Emax) in assay [2] was 175%.
